Measured values taken from ChEMBL document CHEMBL1828621, “Single step synthesis of new fused pyrimidine derivatives and their evaluation as potent Aurora-A kinase inhibitors” (Eur J Med Chem, 2011).
Values after ≈ are worked out from the molar mass of the structure shown.

What was measured:
Aurora kinase A = target: T1, Aurora kinase A (Homo sapiens, UniProt O14965); experiment: Inhibition of GST-tagged Aurora A kinase expressed in insect cells assessed as inhibition of [33P]gamma-ATP incorporation in substrate after 60 mins by scintillation counting
T1 sequence (O14965 whole entry): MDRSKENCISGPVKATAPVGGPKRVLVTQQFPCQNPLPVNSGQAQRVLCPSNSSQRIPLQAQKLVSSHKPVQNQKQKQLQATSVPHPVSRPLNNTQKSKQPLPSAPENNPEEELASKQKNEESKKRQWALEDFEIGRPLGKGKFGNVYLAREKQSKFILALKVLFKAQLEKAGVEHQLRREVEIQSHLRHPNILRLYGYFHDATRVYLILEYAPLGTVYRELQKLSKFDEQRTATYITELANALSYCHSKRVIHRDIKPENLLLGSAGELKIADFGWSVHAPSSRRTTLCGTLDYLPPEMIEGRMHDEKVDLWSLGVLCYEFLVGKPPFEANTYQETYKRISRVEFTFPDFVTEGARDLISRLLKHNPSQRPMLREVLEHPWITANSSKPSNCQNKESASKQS
In short: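 Reaction: biotinylated CHOCKtide substrate with ATP/[γ-33P]ATP mix, 60 min at room temperature, in 50 mM HEPES pH 7.5, 10 mM MgCl₂, 1 mM DTT, NaVO₃ and 0.2 mg/mL BSA. Stopped with EDTA/ATP plus streptavidin SPA beads; beads floated on 5 M CsCl and counted for phosphate incorporated into substrate.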

HCT-116 [1] = experiment: Cytotoxicity against human HCT116 cells assessed as cell survival at 10 ug/ml after 48 hrs by sulforhodamine B method relative to control; assay type: functional
In short: (§1)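 HCT116 colon tumour cells grown in RPMI 1640 with 5% FBS and 2 mM L-glutamine. Seeded at 10,000 cells/well and held 24 h at 37 °C, 5% CO₂ before dosing. Drugs kept as DMSO stocks at 400-fold the top final concentration, diluted in medium with gentamicin, tested at four concentrations for 48 h. Fixed with cold TCA (final 10%) for 60 min at 4 °C, stained with 0.4% SRB, bound dye dissolved in Tris-EDTA, read on an ELISA reader. Extra plates fixed at dosing served as baseline.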

HCT-116 [2] = experiment: Cytotoxicity against human HCT116 cells after 48 hrs by sulforhodamine B method; assay type: functional, cell-based; conditions: HCT-116, 48 h; in short: as §1
HCT-116 [3] = experiment: Cytotoxicity against human HCT116 cells assessed as cell survival at 5 ug/ml after 48 hrs by sulforhodamine B method relative to control; assay type: functional; in short: as §1
HCT-116 [4] = experiment: Cytotoxicity against human HCT116 cells assessed as cell survival at 2.5 ug/ml after 48 hrs by sulforhodamine B method relative to control; assay type: functional; in short: as §1
HCT-116 [5] = experiment: Cytotoxicity against human HCT116 cells assessed as cell survival at 1 ug/ml after 48 hrs by sulforhodamine B method relative to control; assay type: functional; in short: as §1

Row | SMILES | IC50 (Aurora kinase A; read-out: IC50) [nM] | Ratio (HCT-116 [1]) | IC50 (HCT-116 [2]) [µg/mL] | Ratio (HCT-116 [3]) | Ratio (HCT-116 [4]) | Ratio (HCT-116 [5]) | IC50 (Aurora kinase A)
1 | Cc1cc2ncc(S(=O)(=O)c3ccccc3)c(-c3ccccc3)n2n1 | 101 | 0.597 | > 25 | 0.671 | 0.698 | 0.774 | –
2 | O=S(=O)(c1ccccc1)c1cnc2cc(-c3ccccc3)nn2c1-c1ccccc1 | 51 | 0.377 | 1.27 (≈ 3.09 µM) | 0.43 | 0.455 | 0.683 | –
3 | COc1ccc(-c2cc3ncc(S(=O)(=O)c4ccccc4)c(-c4ccccc4)n3n2)cc1 | 25 | 0.217 | 1.28 (≈ 2.9 µM) | 0.288 | 0.436 | 0.516 | –
4 | O=S(=O)(c1ccccc1)c1cnc2cc(-c3ccc(Cl)cc3)nn2c1-c1ccccc1 | 120 | 0.42 | 1.64 (≈ 3.68 µM) | 0.42 | 0.508 | 0.56 | –
5 | Cc1nn2c(-c3ccccc3)c(S(=O)(=O)c3ccccc3)cnc2c1Br | – | 0.183 | 2.21 (≈ 5.16 µM) | 0.253 | 0.373 | 0.529 | Not Active
6 | O=S(=O)(c1ccccc1)c1cnc2c(Br)c(-c3ccccc3)nn2c1-c1ccccc1 | 39 | 0.24 | 1.34 (≈ 2.73 µM) | 0.271 | 0.42 | 0.629 | –
7 | O=S(=O)(c1ccccc1)c1cnc2cc(-c3ccccc3)nn2c1-c1ccc(Cl)cc1 | – | 0.797 | > 25 | 0.894 | 0.953 | 0.987 | Not Active
8 | COc1ccc(-c2cc3ncc(S(=O)(=O)c4ccccc4)c(-c4ccc(Cl)cc4)n3n2)cc1 | – | 0.744 | > 25 | 0.778 | 0.794 | 0.824 | Not Active
9 | Cc1ccc(-c2c(S(=O)(=O)c3ccccc3)cnc3cc(-c4ccc(Cl)cc4)nn23)cc1 | – | 0.333 | 9.3 (≈ 20.2 µM) | 0.382 | 0.665 | 1 | Not Active
10 | O=S(=O)(c1ccccc1)c1cnc2nc3ccccc3n2c1-c1ccccc1 | – | 0.82 | > 25 | 0.845 | 0.885 | 0.984 | Not Active
11 | O=S(=O)(c1ccccc1)c1cnc2nc3ccccc3n2c1-c1ccc(Cl)cc1 | – | 0.79 | > 25 | 0.889 | 0.905 | 0.95 | Not Active
12 | O=S(=O)(c1ccccc1)c1cnc2nc3ccccc3n2c1-c1ccc(Br)cc1 | – | 0.209 | 16.3 (≈ 35.1 µM) | 0.624 | 0.748 | 1 | Not Active
13 | O=S(=O)(c1ccccc1)c1cnc2ncnn2c1-c1ccccc1 | 104 | 0.256 | 1.97 (≈ 5.86 µM) | 0.294 | 0.302 | 0.689 | –
14 | O=S(=O)(c1ccccc1)c1cnc2ncnn2c1-c1ccc(Cl)cc1 | 9240 | 0.243 | 2.15 (≈ 5.8 µM) | 0.316 | 0.377 | 0.786 | –
15 | Cc1ccc(-c2c(S(=O)(=O)c3ccccc3)cnc3cc(-c4ccccc4)nn23)cc1 | – | 0.253 | 18 (≈ 42.3 µM) | 0.701 | 0.745 | 1 | Not Active
16 | Cc1ccc(-c2c(S(=O)(=O)c3ccccc3)cnc3c(Br)c(-c4ccccc4)nn23)cc1 | – | 0.309 | 14 (≈ 27.8 µM) | 0.53 | 0.701 | 1 | Not Active
17 | Cc1ccc(-c2cc3ncc(S(=O)(=O)c4ccccc4)c(-c4ccc(C)cc4)n3n2)cc1 | – | 0.246 | 10.5 (≈ 23.9 µM) | 0.408 | 0.764 | 1 | Not Active
18 | COc1cccc2c1C(=O)c1c(O)c3c(c(O)c1C2=O)C[C@@](O)(C(=O)CO)C[C@@H]3O[C@H]1C[C@H](N)[C@H](O)[C@H](C)O1 [DOXORUBICIN] | 40 | 0.291 | 1.3 (≈ 2.39 µM) | 0.42 | 0.439 | 0.523 | –
